Bioassay records deposited in PubChem BioAssay by Johns Hopkins Ion Channel Center.
Compounds with a hit are over-represented: about 3.1% of the library has one in this group of screens.
KCNQ1 block: human KCNQ1 channel inhibition; CHO-K1 KCNQ1, FluxOR thallium flux fluorescence; stronger effect = higher value; B-score at 10 µM; hit rate 1.3% among 310,000;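 active = compounds whose thallium flux B-score, printed positive for inhibition, exceeds three library SD while starting fluorescence stays within three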;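 also: channel opened by potassium depolarization with thallium stimulus after 20 min compound exposure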
KCNK3 inh: human KCNK3 channel inhibition, primary screen; CHO-KCNK3 thallium flux, FluxOR fluorescence; stronger effect = lower value; B-score at 10 µM; hit rate 0.84% among 340,000; AID 602410;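 active = B-score under library mean minus 4 SD, starting fluorescence ratio at most library mean plus 5 SD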;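 also: more negative B-score means stronger inhibition of thallium flux through KCNK3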
Target sequence (O14649 whole entry, looked up): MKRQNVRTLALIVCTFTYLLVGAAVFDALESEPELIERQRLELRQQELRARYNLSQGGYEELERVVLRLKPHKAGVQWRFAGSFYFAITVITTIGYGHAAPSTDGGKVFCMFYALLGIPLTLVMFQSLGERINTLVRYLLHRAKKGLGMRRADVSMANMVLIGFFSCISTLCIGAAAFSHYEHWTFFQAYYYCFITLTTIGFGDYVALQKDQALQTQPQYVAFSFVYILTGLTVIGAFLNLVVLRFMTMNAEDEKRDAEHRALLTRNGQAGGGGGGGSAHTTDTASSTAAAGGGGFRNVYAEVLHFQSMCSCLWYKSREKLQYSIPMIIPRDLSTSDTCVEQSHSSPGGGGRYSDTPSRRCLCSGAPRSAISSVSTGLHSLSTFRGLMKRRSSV
hERG protect: compounds protecting human hERG from proarrhythmic drug block | Q12809 | activation (rescue from dofetilide block), less the hit threshold, % at 10 µM | CHO-hERG, FluxOR thallium flux, dofetilide IC70 present | AID 1511 | hit rate 0.51% among 310,000;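 active = activation above the mean of controls blocked by dofetilide plus 5 SD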;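 also: thallium influx through hERG after potassium depolarization seen as dye fluorescence rise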
KCNK9 block: inhibitors of human KCNK9 two-pore domain potassium channel. Q9NPC2. HEK293 KCNK9, FluxOR thallium flux fluorescence; stronger effect = lower value. B-score at 10 µM. hit rate 1.2% among 310,000;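 active = ratio B-score over 3 SD below the library mean, with starting fluorescence within 5 SD of its mean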;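 also: negative B-score means less thallium flux so channel inhibition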
KCNQ1 pot: human KCNQ1 channel potentiation or activation; P51787; CHO-K1 KCNQ1, thallium flux FluxOR fluorescence; stronger effect = higher value; B-score at 10 µM; hit rate 0.35% among 310,000;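 active = fluorescence ratio B-score, a plate-corrected score, at least three library SD, with initial intensity B-score within 5 SD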
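Medium – assay buffer, equal DMSO in all wells · Material – CHO-K1 cell line with stable KCNQ1 potassium channel expression · Signal – kinetic FluxOR thallium fluorescence, 10-s 1-Hz baseline, 110-s post-stimulus read · Compound – single concentration per compound, DMSO matched to controls · Schedule – 37 °C overnight plating, 90-min dark dye load, 20-min compound pretreatment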
* = called active by the depositor; i = inactive; x = no result given.

SMILES	KCNQ1 block	KCNK3 inh	hERG protect	KCNK9 block	KCNQ1 pot
COc1cccc(N2CCN(c3ncnc4c3[nH]c3ccc(F)cc34)CC2C)c1 (stereo not drawn)	13*	-13.3*	-37.5	i	i
Cc1noc(C)c1/C=N/Nc1ccccn1	i	i	6.4*	i	i
COc1cccc(/C=C2/Oc3ccccc3N(CC(=O)NCC3CCCO3)C2=O)c1 (stereo not drawn)	i	i	-6.6	i	i
CN(CC(=O)Nc1ccc(Cl)cc1)C(=O)CCC1CCCC1	i	i	-1.7	i	i
COc1ccc(C)cc1NC(=O)c1cccc(-c2ccc(OC(C)=O)cc2)c1	i	i	-6.3	-8.07*	i
COc1ccc(Cl)cc1NS(=O)(=O)c1cccc(C(=O)NCC(C)(C)N2CCOCC2)c1	x	-8.97*	x	x	x
CCN(C(=O)c1cc2c(=O)[nH]c3ccc(C)cc3c2s1)c1ccccc1F	i	i	9.2*	i	26*
CCN(CC)S(=O)(=O)c1cccc(C(=O)OCC(=O)c2ccc3c(c2)OCCO3)c1	i	i	-3.3	i	i
Cc1ccc(-c2cc(C(=O)N/N=C/c3c(C)nn(-c4ccccc4)c3C)[nH]n2)cc1	13*	i	-7.2	i	i
O=C(NCCC(=O)N1CCN(S(=O)(=O)c2ccccc2Cl)CC1)Nc1ccccc1	x	i	x	x	x
CC(C)N1CCc2c(sc(NC(=O)c3ccc4ccccc4c3)c2C(N)=O)C1	i	i	-23.8	-7.94*	i
O=C(Nc1ccccc1)/C(=C1\CCCN1)[N+](=O)[O-]	i	i	-7.9	i	i
COc1ccc(NC(=O)CN(C)C(=O)c2cc(-c3ccc(Cl)cc3)nc3ccccc23)cc1	7*	i	-30.4	i	i
C/C(=C\c1ccc(F)cc1)C(=O)c1c(C)cc(C)[nH]c1=O	i	i	-5.9	i	i
CN(C)S(=O)(=O)c1cccc(NC(=O)COC(=O)/C=C/c2ccc([N+](=O)[O-])cc2)c1	i	i	8.1*	i	i
CCCc1c(C)nc(N2CCN(c3cccc(OC)c3)CC2)[nH]c1=O	i	i	5.9*	i	i
COc1ccccc1NC(=O)CN1CCN(C(=O)C2CCCO2)CC1 (stereo not drawn)	i	i	-4.4	i	i
COc1ccc(C(=O)C[n+]2ccc3c(c2)nnn3-c2ccccc2)cc1	i	i	-2.1	i	i
CCCN(C(=O)c1cn(-c2ccccc2)nc1-c1ccc(OC)cc1)C1CCS(=O)(=O)C1 (stereo not drawn)	i	i	-0.9	i	8*
Cc1[nH]n(-c2ccc(Cl)cc2)c(=O)c1/C=N/c1nnc(-c2ccccc2)s1	i	i	87.5*	i	9*
COC(=O)c1ccc(CSCc2ccc(C#N)cc2)cc1	i	x	-6.7	i	i
ClCc1ncc(-c2ccc(Cl)cc2)o1	i	i	-7.5	i	i
CCCCOC(=O)CSc1nc2c(cc1C#N)C(=O)CC(C)(C)C2	i	i	-5.8	-8.07*	i
Cc1cc(C(=O)Nn2c(-c3ccc(Br)cc3)nc3ccccc3c2=O)ccc1[N+](=O)[O-]	6*	i	-10.3	i	i
Cc1cccc(N2C(=O)CS/C2=N\NC(=O)c2ccc(Br)cc2)c1C	i	i	5.6*	i	i
SMILES	KCNQ1 block	KCNK3 inh	hERG protect	KCNK9 block	KCNQ1 pot
CSc1nnc(C)c(/C=C/Nc2ccc(F)cc2)n1	i	i	-3.1	i	i
CCOC(=O)C1=C(COC(=O)c2ccc(Cl)nc2)NC(=O)NC1C (stereo not drawn)	x	i	x	x	x
c1ccc(C2OC3c4cccc5cccc(c45)C3N2c2ccccc2)cc1 (stereo not drawn)	i	i	-13.0	-7.88*	i
CC[n+]1c(/C=C2/C=C(C)CC(C)C2)sc2ccccc21 (stereo not drawn)	6*	i	-27.1	i	i
COc1ccccc1/C=N/N1C(=O)c2cccc3cccc(c23)C1=O	i	i	7.2*	i	i
COc1ccc(C(=O)C2CCCN(C(=O)c3ccccc3C(C)=O)C2)cc1F (stereo not drawn)	i	i	-6.7	i	i
CC(=O)c1cccc(NC(=O)N2C3CCC2CC(NC(=O)C2CC2)C3)c1 (stereo not drawn)	i	i	-17.8	i	i
Cc1cccc(CSC(Nc2ccc(F)cc2)=C(C#N)C#N)c1	8*	i	-19.1	i	i
Cc1ccc(SCc2nc3ccccc3n2CC(=O)Nc2ccccc2)cc1	i	i	-10.2	-6.91*	i
O=C1[C@H]2[C@@H](c3ccc(F)cc3)N3C(=O)N(c4cccc(Cl)c4)C(=O)[C@@]3(Cc3ccccc3)[C@H]2C(=O)N1C1CCCCC1	7*	i	-2.7	i	i
C/C(=N\N=C(c1ccccc1)c1ccccc1)c1ccco1	7*	i	-14.8	i	i
Cc1nn(CC(=O)Nc2ccc(S(N)(=O)=O)cc2)c(=O)c2ccccc12	i	i	-10.0	i	i
Oc1c(N=NC(=S)Nc2ccccc2F)c2ccccc2n1Cc1cccc(Cl)c1	i	i	15.9*	i	i
Cc1ccc(C(=O)NCc2ccco2)o1	i	i	-5.3	i	i
COc1ccccc1NC(=O)c1ccc(COc2ccccc2OC)o1	i	i	2.5	i	i
CCN(CC)S(=O)(=O)c1ccc(N2CCCC2)c(NC(=O)c2ccc(N3CCCC3=O)cc2)c1	i	i	-16.7	i	i
Cc1ccc(CCNC(=O)C(C)n2nc(C)c3c(C)n(-c4ccccc4)nc3c2=O)cc1 (stereo not drawn)	i	i	-6.7	i	i
CCOC(=O)CC(=O)CSc1ncnc2c1nnn2-c1ccc(OC)cc1	i	i	7.0*	i	i
Brc1cccc(C=Nc2cccc3ncccc23)c1	i	i	-10.9	i	i
COc1ccc(-c2[nH]ncc2CNCCn2cccn2)c(F)c1	i	i	-10.5	i	i
Cc1ccc(NC(=O)c2ccc(OC(=O)COc3ccc(Cl)cc3C)cc2)cc1	i	i	-3.7	i	i
O=C(/C=C/c1cc(Br)ccc1O)c1ccco1	i	-9.81*	-22.7	i	i
COc1cccc(OCC(=O)NNC(=O)C(=O)Nc2cccc(C)c2)c1	i	i	17.4*	i	21*
O=C(c1ccccc1)c1c2c(cc3sc4ccccc4[n+]13)-c1cccc3cccc-2c13	x	i	x	x	x
O=c1c2ccccc2nc(/C=C/c2ccccc2)n1CCCO	i	i	-7.2	i	i
CCc1c(C)nc2[nH]ncn2c1=O	x	i	x	x	x
Cc1ccn2c(/C=N/OCc3ccc(F)cc3)c(-c3ccc(Cl)cc3)nc2c1	i	i	-15.0	-7.41*	i
